Data reported in publication PMC2819108 (Bioorganic & medicinal chemistry, 2009).

Legend:
[1] = system: HUVEC (human umbilical vein endothelial cells); assay: Angiogenesis assay in vitro; type: cell-based; settings: 1 μM; 16 h treatment; Fig. 4
Procedure, shortened: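 HUVEC (1×10^5 cells) seeded on Matrigel in EBM-2 medium and treated with the test compound over several dose ranges (figure panels: 1 and 10 µM, with untreated control). Tube formation was observed after 16 h of treatment.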

[2] = system: 54 human cancer cell lines; assay: NCI human cancer cell proliferation assay; type: cell-based; settings: 48 h, read-out: GI50 in 16 of the 54 cell lines
Procedure, shortened: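 The NCI human tumour cell line panel was exposed to test compound at five concentrations in 10-fold serial dilution for 48 h. Growth inhibition was read as total cell protein by sulforhodamine B assay. GI50 was calculated from log dose-response curves.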

[3] = system: rat thoracic aorta rings; assay: Aortic ring assay; settings: 5 μM; day 6; Fig. 5
Procedure, shortened: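 Thoracic aortas from normal 1–2-month-old rats were excised into ice-cold PBS, cleaned of fibroadipose tissue, and cut into 1–1.5 mm cross-sections. Sections were washed five times in PBS, embedded in Matrigel on coverslips, and held 15 min at 37 °C, 5% CO2. EBM2 containing test compound (1–100 µM) was then added. Sprouting was examined on day 6 against an untreated control.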

[4] = system: MCF-7 cells; assay: Cell cycle assay; type: cell-based, human; settings: up to 5 μM; 48 h treatment; Fig. 3
Procedure, shortened: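 MCF-7 cells at 2×10^5 cells/ml were seeded in DMEM with 5% fetal calf serum and left overnight at 37 °C to attach. Different concentrations of test compound were then added. After 48 h of treatment, cell-cycle distribution was measured by flow cytometry.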

[5] = system: A-10 cells; assay: Loss of microtubules in A-10 cells; type: cell-based; settings: 20 μM compound; Fig. 2
[6] = system: MCF-7 human breast carcinoma cells; assay: MCF-7 cell proliferation assay; type: cell-based; settings: relative to CA-4

Row | SMILES | HUVEC tube formation [1] | GI50 [2] | functional angiogenesis in aortic ring assay (sprout formation) [3] | effect on MCF-7 cell cycle (G2/M phase arrest) [4] | effect on interphase microtubule network of A-10 cells [5] | fold less active than CA-4 as inhibitor of MCF-7 cell growth [6]
1 | COc1ccc(/C=C/C(=O)c2cc(OC)c(OC)c(OC)c2)cc1B(O)O [compound 4, 2-Methoxy-5-[(1E)-3-oxo-3-(3,4,5-trimethoxyphenyl)prop-1-en-1-yl]boronic acid] | significantly inhibited the tube formation | 10 to 200 nM | dramatically inhibited functional angiogenesis | did not cause significant G2/M phase arrest | extensive thinning of the network of microtubules | 
2 | COc1ccc(/C=C/C(=O)c2cc(OC)c(OC)c(OC)c2)cc1O [compound 6, (2E)-3-(3-Hydroxy-4-methoxyphenyl)-1-(3,4,5-trimethoxyphenyl) prop-2-en-1-one] |  |  |  |  | complete disappearance of the microtubule network | 3–4 fold
